Compound activity deposited in PubChem BioAssay by several laboratories.
An excerpt weighted towards active compounds, which were near 2% of everything screened.
PKA-R2B activ: activators of PKA-R2B holoenzyme, primary screen, biochemical, fluorescence polarization, Cy5-IP20, human; cAMP-dependent protein kinase catalytic subunit beta (Homo sapiens) + cAMP-dependent …; PKA-R2B holoenzyme dissociation; R2B truncated from residue 108, S112A mutant; 0% DMSO only, 100% 113 µM cGMP; activation, % at 11.4 µM; hit rate 0.079% among 340,000; AID 504700, 2011;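 active = activation above a cutoff set at the mean over all compounds plus 3 SD, cut at about 18% in these data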;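 note: higher means more holoenzyme dissociation and a rise in polarization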
Target sequence (P31323 whole entry, looked up, other chains not shown, the tested form may be a part): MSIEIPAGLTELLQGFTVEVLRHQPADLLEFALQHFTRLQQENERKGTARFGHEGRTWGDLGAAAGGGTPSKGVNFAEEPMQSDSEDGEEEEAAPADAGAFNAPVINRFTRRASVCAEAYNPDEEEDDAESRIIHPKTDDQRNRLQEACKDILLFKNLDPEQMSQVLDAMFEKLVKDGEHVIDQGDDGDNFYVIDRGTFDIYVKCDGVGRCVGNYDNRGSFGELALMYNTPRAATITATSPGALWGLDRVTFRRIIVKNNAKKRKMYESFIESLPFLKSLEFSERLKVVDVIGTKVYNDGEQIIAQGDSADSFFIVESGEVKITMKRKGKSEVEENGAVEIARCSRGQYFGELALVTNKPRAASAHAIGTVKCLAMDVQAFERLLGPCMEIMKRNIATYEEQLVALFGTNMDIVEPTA
PKA-R1A activ: activators of PKA-R1A holoenzyme, primary screen, biochemical, fluorescence polarization, Cy5-IP20, bovine R1A, mouse PKAc; PKA-R1A dissociation; scaled: DMSO 0%, 113 µM cGMP 100%; hit rate 0.083% among 340,000; AID 504707, 2011; activation, % at 11.4 µM;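 active = percent activation above the mean of all tested compounds plus 3 SD, cut at about 19% in these data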;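 note: higher means more PKAc released from R1A so a rise in polarization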
NTR1 ag: agonists of human NTR1, primary screen, imaging, U2OS cells, beta-arrestin-GFP, high content | Neurotensin receptor type 1 (Homo sapiens), P30989 | NTR1-U2OS beta-arrestin-GFP spot imaging, agonist mode | activation, % at 20 µM | hit rate 0.17% among 330,000 | AID 493036, 2011;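 active = activation at or above 40% of the spot to cytoplasm intensity ratio, with at least 20 cells analyzed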
CAL PDZ FP-1: untagged CAL PDZ binding inhibitors, primary screen, biochemical, fluorescence polarization, HTS; purified CAL PDZ, TMR-peptide fluorescence polarization, 1 h; inhibition, % at 24.9 µM; hit rate 0.92% among 300,000; AID 602252, 2012;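 active = mean inhibition of at least 30% with at least half of replicates also reaching 30%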
CAL PDZ FP-2: CAL PDZ peptide-binding inhibitors, primary screen, biochemical, fluorescence polarization, Cer-tagged CAL PDZ, HTS. Golgi-associated PDZ and coiled-coil motif-containing protein (Homo sapiens), Q9HD26. purified CAL PDZ, TMR-peptide fluorescence polarization, 1 h. inhibition, % at 20 µM. hit rate 0.02% among 330,000. AID 504414, 2011;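 active = highest replicate inhibition of at least 40%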
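Assay system – tagged CAL PDZ protein CerCALP, purified · Timing – 1 h at RT · Compound – single point, 20 µM · Measured by – fluorescence polarization from S- and P-plane intensities, G-factor corrected · Evaluation – inhibition from polarization loss · Probe or stimulus – TMR reporter peptide T*-PRC34 · Buffer or medium – pH 7.4 phosphate-saline buffer, reducing agent, detergent, IgG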
dFosB activator: activators of delta FosB homodimer, primary screen, biochemical, fluorescence polarization, TAMRA-CDK5 oligo, single point | AID 493131, 2011 | activation, % at 25 µM | hit rate 0.99% among 340,000 | purified delta FosB; percent of positive-control signal above neutral wells;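 active = mean activation above about 17%, with every replicate also reaching it, limit read from the data, passing the limit was not always enough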
R2B FP artifact: fluorescence polarization artefacts, biochemical, artefact control for PKA-R2B activator project | shares compounds with PKA-R2B activ | FP artifact counterscreen | activation, % at 11.4 µM | hit rate 6% among 270 | AID 504796, 2011; in the data active = activation above about 20%;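 note: Cy5 labelled IP20 peptide probe with compound but no PKA protein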
PKA-R2B act conf: activators of PKA-R2B holoenzyme, confirmation, biochemical, fluorescence polarization, human; shares compounds with PKA-R2B activ; PKA-R2B complex, activation; activation, % at 11.4 µM; hit rate 9% among 270; AID 504797, 2011; in the data active = activation above about 19%
Target sequence (P31323 whole entry, looked up): as the sequence (P31323 whole entry, looked up, other chains not shown, the tested form may be a part) above
Of the large screens only hits and unclear results are named; the others gave an inactive call (follow-up assays come after a bar, where shown).

CCOc1ccc(CC(=O)NCc2cn3c(C)csc3n2)cc1	PKA-R2B activ 22 (no result: CAL PDZ FP-1) | R2B FP artifact inactive | PKA-R2B act conf inactive
CCN(CC)CCNC(=O)c1ccc(NC2=NC3CS(=O)(=O)CC3S2)cc1 (centres undefined)	PKA-R2B activ 19 (no result: CAL PDZ FP-1) | R2B FP artifact inactive | PKA-R2B act conf inactive
CC(CC(=O)N1CCN(S(=O)(=O)c2ccc([N+](=O)[O-])cc2)CC1)c1ccccc1 (centres undefined)	none
O=C(COC(=O)/C=C/c1ccccc1)NC1CCCCCC1	none
O=C(CCSCCC(=O)NCC1CCCO1)NCC1CCCO1 (centres undefined)	PKA-R2B activ 20 | R2B FP artifact inactive | PKA-R2B act conf inactive
Cc1cccc(C)c1NC(=O)C(NC=O)c1ccc(N(C)C)cc1 (centres undefined)	PKA-R2B activ 20 | R2B FP artifact inactive | PKA-R2B act conf inactive
CC(=O)NNC(=O)CN1C(=O)/C(=C/c2ccccc2)SC1=S	none
CC1C(=O)Nc2ccccc2N1C(=O)c1ccccc1 (centres undefined)	PKA-R2B activ 20 | R2B FP artifact inactive | PKA-R2B act conf inactive
Oc1ccccc1OCC(O)c1ccccc1 (centres undefined)	PKA-R2B activ 19 | R2B FP artifact inactive | PKA-R2B act conf inactive
Cc1ccc(C(=O)N2CCN(c3ccc(C(F)(F)F)cn3)CC2)cc1	PKA-R2B activ 20 | R2B FP artifact inactive | PKA-R2B act conf inactive
CCOc1cccc(C(=O)N(Cc2cccc(F)c2)C2CCS(=O)(=O)C2)c1 (centres undefined)	none (no result: CAL PDZ FP-1)
Cc1cc(C)n(C(=O)c2cc([N+](=O)[O-])cc([N+](=O)[O-])c2)n1	none
Cc1onc(-c2ccccc2Cl)c1C(=O)NCc1cccnc1	PKA-R2B activ 20 (no result: CAL PDZ FP-1) | R2B FP artifact inactive | PKA-R2B act conf inactive
Cc1ccc(C(=O)Nc2ccccc2C(=O)N2CCOCC2)cc1[N+](=O)[O-]	PKA-R2B activ 20 | R2B FP artifact inactive | PKA-R2B act conf inactive
COC(=O)c1cccc(Cn2cc([N+](=O)[O-])cn2)c1	none (no result: PKA-R2B activ, PKA-R1A activ, CAL PDZ FP-1, CAL PDZ FP-2, dFosB activator)
Cc1ccc(C)c(S(=O)(=O)N2CCN(C(=O)Cc3ccc(S(=O)(=O)N4CCOCC4)s3)CC2)c1	none (no result: CAL PDZ FP-1)
CCC(Oc1ccccc1)C(=O)OCC(=O)Nc1sccc1C(N)=O (centres undefined)	none
N#Cc1cc([N+](=O)[O-])ccc1NC(=O)COC(=O)C1CCC(=O)N1 (centres undefined)	PKA-R2B activ 20 | R2B FP artifact inactive | PKA-R2B act conf inactive
CC(NC(=O)C1CCN(C(=O)Nc2ccccc2)CC1)c1ccccc1 (centres undefined)	none
CCN1CCN(c2ccc(S(=O)(=O)N3CCOCC3)cc2NC(=O)c2ccc(F)cc2Cl)CC1	PKA-R2B activ 19 | R2B FP artifact inactive | PKA-R2B act conf inactive
CCOC(=O)C1CCN(C(=O)c2cc(COc3ccc(F)cc3F)on2)CC1	PKA-R2B activ 20 (no result: CAL PDZ FP-1) | R2B FP artifact inactive | PKA-R2B act conf inactive
C/C(=N\NC1=NCCN1)c1ccc(N)c([N+](=O)[O-])c1	none
Cc1cc(N)n(-c2ccc(S(=O)(=O)N3CCOCC3)cc2[N+](=O)[O-])n1	none
O=c1[nH]nc(SCc2nnc(-c3cccc(Cl)c3)o2)n1C1CCCCC1	PKA-R2B activ 19.5 (no result: CAL PDZ FP-1) | R2B FP artifact inactive | PKA-R2B act conf inactive
C[C@H](CO)N1C[C@H](C)[C@@H](CN(C)S(=O)(=O)c2ccccc2)Oc2c(NC(=O)Nc3ccccc3)cccc2C1=O	none
N#Cc1nc(-c2cccs2)oc1NCC1CCCO1 (centres undefined)	PKA-R2B activ 19 | R2B FP artifact inactive | PKA-R2B act conf inactive
COc1ccc(CCN(Cc2nc3ccccc3c(=O)[nH]2)C(=O)C2CC2)cc1	PKA-R2B activ 18.8 | R2B FP artifact inactive | PKA-R2B act conf inactive
O=C(c1ccco1)N1CCN(C(=O)c2ccc(CS(=O)c3ccc(Cl)cc3)o2)CC1 (centres undefined)	PKA-R2B activ 18.8 | R2B FP artifact inactive | PKA-R2B act conf inactive
Oc1ccc(/C=N/Nc2ncnc3nc[nH]c23)cc1	PKA-R2B activ 22 | R2B FP artifact inactive | PKA-R2B act conf inactive
COc1ccc(NC(=O)Nc2ccc3c(c2)C(=O)N([C@H](C)CO)C[C@H](C)[C@@H](CN(C)C(=O)Nc2ccc(C(F)(F)F)cc2)O3)cc1	PKA-R2B activ 19 | R2B FP artifact inactive | PKA-R2B act conf inactive
COc1ccc(OC)c(CC(NC(C)=O)C(=O)NC2CCN(c3c(Cc4ccccc4)c(C)nc4ncnn34)CC2)c1 (centres undefined)	PKA-R2B activ 21 | R2B FP artifact inactive | PKA-R2B act conf inactive
Cc1ccc(S(=O)(=O)N2Cc3ccccc3CC2C(N)=O)cc1 (centres undefined)	none (no result: NTR1 ag, CAL PDZ FP-1, CAL PDZ FP-2, dFosB activator)
CC(C)Cn1c(=O)c(C(=O)NCc2ccccn2)c(O)c2ccccc21	PKA-R2B activ 21 | R2B FP artifact inactive | PKA-R2B act conf inactive
Cc1ccc(-n2nnc3c(=O)n(CC(=O)NCc4ccco4)cnc32)cc1	none (no result: CAL PDZ FP-1)
Cc1ccccc1NS(=O)(=O)c1cc(C(N)=O)ccc1C	none
CC1CN(Cc2nnc(-c3ccccc3)o2)CC(C)O1 (centres undefined)	PKA-R2B activ 22.3 | R2B FP artifact inactive | PKA-R2B act conf inactive
COc1ccc(Nc2ccnc3ccccc23)cc1	none
Cc1ccccc1NS(=O)(=O)c1cc(S(C)(=O)=O)ccc1C	PKA-R2B activ 18.7 | R2B FP artifact inactive | PKA-R2B act conf inactive
Cc1ccccc1NC(=O)CCS(=O)(=O)c1ccc(Br)s1	PKA-R2B activ 19 (no result: CAL PDZ FP-1) | R2B FP artifact inactive | PKA-R2B act conf inactive
CC(C)Oc1ccc(S(=O)(=O)N2CCCCC2)cc1NC(=O)CC1OC(=O)c2ccccc21 (centres undefined)	PKA-R2B activ 20.0 | R2B FP artifact inactive | PKA-R2B act conf inactive
CCC1CCC/C1=N\NC(=O)c1ccoc1C (centres undefined)	none
